Sampled rows, rich in hits. Any-hit rate of the full collection: about 4.5%.
TAAR1 agonist: agonists of human TAAR1; Q96RJ0; CHO RD-HGA16 TAAR1, Fluo-8 calcium fluorescence; vehicle wells 0%, saturating PEA agonist 100%; activation, % at 3 µM; AID 624467; 360,000 compounds, 0.99% hits;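 active means activation above the mean activation of all test compounds in the run plus 3 SD, cut at about 38% in these data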
Target sequence (Q96RJ0 whole entry, looked up): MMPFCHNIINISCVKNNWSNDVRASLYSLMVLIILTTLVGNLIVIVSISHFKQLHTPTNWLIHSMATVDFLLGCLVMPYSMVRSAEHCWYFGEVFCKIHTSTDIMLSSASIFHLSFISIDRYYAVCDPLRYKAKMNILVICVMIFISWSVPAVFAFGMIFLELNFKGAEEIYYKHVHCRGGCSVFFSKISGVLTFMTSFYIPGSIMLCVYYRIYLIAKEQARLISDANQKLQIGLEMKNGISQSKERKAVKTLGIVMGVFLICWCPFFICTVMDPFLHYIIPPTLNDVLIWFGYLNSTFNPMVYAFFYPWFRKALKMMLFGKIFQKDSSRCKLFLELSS
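test system = CHO RD-HGA16 cells carrying human TAAR1 plus Gα16 | schedule = 17-24 h seeding, 75 min 37 °C dye, 30 min RT | compound dosing = 3 µM single concentration | control set = DMSO and PEA EC100 | replicates = n 1 | signal = Fluo-8 fluorescence, 5 s baseline then 140 s kinetic read | measure = percent activation vs PEA EC100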
OX1R antag-1: blocks the human orexin 1 receptor. OX1R-expressing cells, FRET antagonist read-out. inhibition, % at 6.6 µM. 330,000 compounds, 1.8% hits. AID 485270; in the data active means inhibition mostly above about 38%, no sharp cut-off; inactive means mostly below about 40%;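 further: 0% = agonist challenge alone and 100% = reference antagonist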
TAAR1 antag: antagonists of human TAAR1 | inhibition, % at 3 µM | 360,000 compounds, 1.5% hits | CHO RD-HGA16 TAAR1, Fluo-8 calcium fluorescence, antagonist;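 active means inhibition above a per-plate cutoff, the mean inhibition of test compounds on that plate plus 3 SD, cut at about 49% in these data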;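 further: 0% = DMSO plus EC80 beta-PEA response and 100% = DMSO alone without agonist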
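Test system: CHO RD-HGA16 cells bearing hTAAR1 | Reagent: β-PEA, EC80 | Compound dosing: 3 µM, single point | Schedule: Dye loading 75 min at 37 °C, then 30 min room temperature | Signal: Calcium fluorescence with Fluo-8 | Evaluation: Percent inhibition of PEA-evoked calcium signal, max/basal emission ratio | Control set: DMSO-only wells and EC80 β-PEA-stimulated wells | Repeats: Singlicate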
GPR7 antagonist: antagonists of human GPR7 (neuropeptides B/W receptor 1). AID 1861. GPR7-expressing cells, fluorescence antagonist assay. 290,000 compounds, 1.1% hits. inhibition, % at 4.4 µM. P48145; in the data active means inhibition above about 16%, passing the limit was not always enough;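 further: cells stimulated with the agonist NPW; 0% = agonist with vehicle and 100% = vehicle without agonist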
Target sequence (P48145 whole entry, looked up): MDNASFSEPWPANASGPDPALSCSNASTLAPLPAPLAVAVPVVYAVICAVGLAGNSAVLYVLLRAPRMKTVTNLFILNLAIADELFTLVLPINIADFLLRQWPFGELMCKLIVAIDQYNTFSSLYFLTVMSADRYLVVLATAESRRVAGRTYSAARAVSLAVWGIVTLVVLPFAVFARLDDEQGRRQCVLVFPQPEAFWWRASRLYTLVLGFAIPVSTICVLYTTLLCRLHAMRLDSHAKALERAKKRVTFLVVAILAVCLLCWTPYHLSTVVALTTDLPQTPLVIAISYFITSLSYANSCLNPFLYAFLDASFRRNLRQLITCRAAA
CHO parental Ca: signal in parental CHO cells, OX1R antagonist counter-screen; parental CHO-K1, ATP-induced calcium, Fluo-8 fluorescence; inhibition, % at 5.6 µM; 330,000 compounds, 0.63% hits;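 active means inhibition above that plate's mean sample inhibition plus 3 SD, cut at about 26% in these data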;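 further: 0% = ATP-challenged DMSO wells and 100% = DMSO wells without ATP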
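Test system: untransfected parental CHO cell line. Compound: one dose, 5.6 µM nominal. Detection: intracellular calcium via Fluo-8 no-wash fluorescent dye. Measure: % inhibition. Benchmarks: ATP-challenged DMSO wells low, unchallenged DMSO wells high.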
OX1R antag-2: antagonists of human orexin 1 receptor. CHO/OX1R cells, Fluo-8 calcium fluorescence, orexin A. inhibition, % at 5 µM. 330,000 compounds, 0.43% hits;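 active means inhibition above its plate's threshold, mean inhibition of all tested compounds on the plate plus 3 SD, cut at about 37% in these data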;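 further: 0% = orexin A challenge wells and 100% = SB-334867-A antagonist wells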
Starred values were filed as active, the others as inactive; · = no result given; ! = not active in a repeat.

SMILES	TAAR1 agonist	OX1R antag-1	TAAR1 antag	GPR7 antagonist	CHO parental Ca	OX1R antag-2
O=C(CSc1nc(-c2ccccc2)nn1C(=O)c1ccccc1)Nc1cccc([N+](=O)[O-])c1	4	22	20	15	8	2
COc1ccc(Cl)cc1NC(=O)C(OC)c1ccccc1 (configuration not stated)	3	7	-5	5	15	-15
CCN1CCN(C(=O)c2ccc3c(c2)S(=O)(=O)c2ccccc2C3=O)CC1	6	60*	5	-12	-15	0
COc1cc(-c2cc(NC=O)c3ncc(-c4ccccc4)n3c2)cc(OC)c1OC	13	·	63*	·	·	·
Cc1ccc(C(=O)N/N=c2\oc3ccccc3cc2C(N)=O)cc1	6	6	-7	-1	-15	-24
O=C(Nc1ccc(F)c(Cl)c1)Nc1nnc([C@H]2C[C@H](O)[C@@H](CO)O2)s1	17	·	-8	·	·	·
Cc1cn([C@H]2C[C@H](O)[C@@H](CNC=O)O2)c(=O)[nH]c1=O	3	·	-11	·	·	·
CN1CCN(c2ccccc2NC(=O)c2cccc(OCc3ccccc3)c2)CC1	8	9	0	18*	-22	-14
CS(=O)(=O)c1ccc2nc(NC(=O)c3cccc(NS(=O)(=O)c4ccc(F)c(F)c4)c3)sc2c1	6	35	52*	9	-4	3
O=C(NCCSc1c[nH]c2ccccc12)c1ccc(Br)o1	2	19	-1	-1	-5	-5
O=C(Nc1nccs1)c1cc2c(s1)-c1ccccc1OC2	3	42	12	17*	12	-2
CCN(CC(=O)NC)S(=O)(=O)c1ccc(Br)cc1	4	34	7	16*	4	-15
COc1ccc(Nc2ccc(C(=O)O)cc2[N+](=O)[O-])cc1	3	55*	12	-6	1	-23
COc1ccc(/C=C/C(=O)OCC(=O)NC2CCCC(C)C2C)c(OC)c1 (configuration not stated)	-2	10	-2	·	-15	4
CCCCOc1ccc(Br)cc1CSC(=N)N	103*	·	73*	75*	·	·
O=C(c1cc(-c2ccncc2)nc2ccccc12)N1CCOCC1	1	·	11	·	·	·
CC(C)(C)C(=O)/C(C#N)=C/c1cccs1	5	1	14	-2	1	2
COc1ccc2cc3[n+](cc2c1OC)CCc1cc2c(cc1-3)OCO2	-1	55*!	-14	-4	-9	-2
CCOC(=O)c1nn(-c2ccccc2)c(C#N)c1N	6	17	9	-13	-4	-11
O=C(CCN1C(=O)/C(=C\c2cccs2)SC1=S)Nc1ccccn1	44*	26	21	-8	-21	-15
CN(c1ccccc1)S(=O)(=O)c1cccc(NC(=O)c2ccc(Cl)c([N+](=O)[O-])c2)c1	18	44*	36	·	64*	62*
CC(=O)N1CC(C)Sc2ccc(S(=O)(=O)NCCc3ccc(C)cc3)cc21 (configuration not stated)	10	47	-15	0	-4	-18
O=C(CSc1nc2ccc([N+](=O)[O-])cc2[nH]1)c1ccc2ccccc2c1	7	34	52*	-14	1	-19
O=C(COC(=O)c1n[nH]c2ccccc12)Nc1ccc(S(=O)(=O)N2CCCC2)cc1	26	35	45	17*	18	29
CCCOCCOC(=O)c1[nH]c2c(c1C)C(=O)CC(c1cc(OC)ccc1OC)C2 (configuration not stated)	1	5	47	20*	-20	-26
SMILES	TAAR1 agonist	OX1R antag-1	TAAR1 antag	GPR7 antagonist	CHO parental Ca	OX1R antag-2
CCN=C1NC(c2cccc(Cl)c2)C(C(=O)OC)=C(C)N1Cc1ccc(C(F)(F)F)cc1 (configuration not stated)	28	·	41	·	·	·
O=C1c2sc3nc4ccccc4n3c2C(=O)N1c1ccccc1Cl	10	64*	15	1	-29	-25
Cc1ccc(NC(=O)C2CCN(S(=O)(=O)c3ccc4c(c3)NC(=O)C(C)S4)CC2)c(Cl)c1 (configuration not stated)	2	-2	30	0	-9	-17
O=C(Nc1nccs1)C1CCCN1S(=O)(=O)c1ccc(Cl)cc1 (configuration not stated)	5	23	-10	1	-17	5
Cc1nc2c(-c3ccccc3)cnn2c(N)c1-c1ccccc1	1	·	12	15	·	·
O=C(CSc1nc2ccccc2s1)NCc1cc([N+](=O)[O-])ccc1O	7	44	-10	·	-14	-9
O=C(Nc1ccc(F)cc1)C(CCc1ccccc1)N1CCN(c2ccncc2)CC1 (configuration not stated)	8	·	-7	·	·	·
COc1ccccc1-n1c(C)c(C(=O)O)c2cc(OC)c3ccccc3c21	1	8	-4	-4	-6	-10
NC(=O)CC(NC(=O)c1cccc(Br)c1)c1ccc(N2CCN(c3ccccn3)CC2)c([N+](=O)[O-])c1 (configuration not stated)	3	16	0	0	-11	-30
Cc1ccc(F)c(S(=O)(=O)NC(=O)C2(C)CCN2C(=O)C/C=C/c2ccccc2)c1 (configuration not stated)	1	·	-11	·	·	·
Cc1c(C(=O)Nc2ccncc2)sc2nc(-c3ccccc3)cn12	13	37*	58*	-2	13	-6
COc1ccc2no[n+]([O-])c2c1	·	21	·	14	3	6
O=C(O)c1ccc2c(c1)S(=O)(=O)c1cc(Cl)ccc1C2=O	6	32*	-1	·	-8	-9
Cc1cccc2c(N=NC(=O)c3ccc(NS(=O)(=O)c4cccs4)cc3)c(O)[nH]c12	5	40*	56*	·	-4	14
CN(Cc1ccccc1)S(=O)(=O)c1nnc(NC(=O)c2ccc(F)cc2)s1	5	21	-10	9	13	-3
O=C(COc1ccccc1)NNc1c2ccccc2nc2ccccc12	11	86*	45	-25	2	-10
O=C1c2ccccc2C(=O)N1CCc1nc2ccccc2c(=O)n1-c1ccccn1	22	62*	23	-16	-7	-12
Cc1ccc(C(=O)N2CC(C)OC(C)C2)cc1[N+](=O)[O-] (configuration not stated)	3	20	0	1	-11	-7
O=C(Nc1ccc(F)cc1)C(c1cc2ccccc2o1)N1CCN(CC(=O)N2CCCC2)CC1 (configuration not stated)	1	·	10	·	·	·
COc1ccccc1NC(=O)Nc1nc(CC(=O)NCc2ccc(F)cc2)cs1	14	25	52*	·	-8	-25
O=C1NC(=O)C2C3C=CC(C12)C1C(=O)NC(=O)C31 (configuration not stated)	1	·	-25	·	·	·
Cc1ccc2c(c1)-c1nc3ccccc3cc1C2=NC1CCCCC1	4	52	-7	-5	-7	-2

Bioassay records deposited in PubChem by The Scripps Research Institute Molecular Screening Center.
